Reference: ChEMBL document CHEMBL1145983, “Novel indolyl aryl sulfones active against HIV-1 carrying NNRTI resistance mutations: synthesis and SAR studies” (J Med Chem, 2003)

How the values were obtained:
[1] = test system: Human immunodeficiency virus 1; assay: Anti-HIV activity protecting MT-4 cells from HIV-1 induced cytopathogenicity; type: functional, organism-based; details: Human immunodeficiency virus 1, MT4
MT4 [2] = assay: Cytotoxicity, reducing the vaiability of mock-infected cells; type: functional; details: Homo sapiens
[3] = test system: Human immunodeficiency virus 1; assay: Selectivity ratio of CC50/EC50; type: functional
In short: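 Ratio of CC50 (MTT viability of mock-infected MT-4 cells) to EC50 (MTT-based 50% protection of HIV-1-infected MT-4 cells from cytopathicity), both determined in parallel.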

MT-4 (Homo sapiens) [4] = assay: Anti-HIV activity to protect MT-4 cells from cytopathogenicity induced by HIV-1 K103N-Y181C (MTT method)
C8166 [5] = assay: Anti-HIV activity to reduce the amount of p24 in C8166 cells infected with efavirenz resistance strain K103R, V179D, and P225H.; type: functional, cell-based, Homo sapiens
In short: (§1)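 Efavirenz-resistant K103R-V179D-P225H virus came from IIIB passaged in C8166 cells with efavirenz (up to 2 µM); stock 3.0 × 10^5 CCID50/mL. Acutely infected C8166 cells (1 × 10^4/well) were incubated at 37 °C with or without compound dilutions. p24 was measured by immunoenzymatic kit. Value is the concentration giving 90% p24 reduction; mean of three experiments.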

MT4 [6] = assay: Anti-HIV activity to protect MT-4 cells from HIV-1 induced cytopathogenicity by MTT method Y181C; type: functional, cell-based; details: Homo sapiens
In short: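 Acutely infected MT-4 cells (1 × 10^4/well) exposed to serial compound dilutions, then HIV-1 (wt IIIB from H9/IIIB supernatant, or Y181C mutant NIH N119) at inoculum giving full cytopathicity by day 4; 37 °C incubation; viability read by MTT. EC50 = µM giving 50% protection from virus-induced cytopathicity; mean ± SE of three experiments.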

C8166 [7] = assay: Anti-HIV activity to reduce the amount of p24 in WT IIIB infected C8166 cells; type: functional, cell-based; details: Homo sapiens
In short: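 HIV-1 IIIB came from supernatants of persistently infected H9/IIIB cells; stock 4.5 × 10^6 CCID50/mL. Acutely infected C8166 cells (1 × 10^4/well) were incubated at 37 °C with or without compound dilutions. p24 was measured by immunoenzymatic kit. Value is the concentration reducing p24 by 90%; mean of three experiments.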

MT-4 (Homo sapiens) [8] = assay: Anti-HIV activity to protect MT-4 cells from cytopathogenicity induced by HIV-1 K103N-Y181C (MTT method); remark: listed apart in the source
[9] = biological target: Human immunodeficiency virus type 1 reverse transcriptase (Human immunodeficiency virus 1, UniProt Q72547); assay: Activity to inhibit HIV-1 Reverse transcriptase activity in WT IIIB
In short: (§2)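 Purified recombinant RT (wt or K103N mutant) assayed for RNA-dependent DNA polymerase activity. Buffer: 50 mM Tris-HCl pH 7.8, 80 mM KCl, 6 mM MgCl2, 1 mM DTT, 0.1 mg/mL BSA. Template:primer was poly(rC)-oligo(dG)12-18 at 0.5 OD260 unit/mL, with [3H]dGTP. Incubated 30 min at 37 °C; acid-insoluble radioactivity counted on glass-fibre filters. IC50 reported as mean of two experiments.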

[10] = biological target: Human immunodeficiency virus type 1 reverse transcriptase (Human immunodeficiency virus 1, UniProt Q72547, K103N); assay: Activity to inhibit HIV-1 Reverse transcriptase activity in K103N; in short: as §2
C8166 [11] = assay: Anti-HIV activity to reduce the amount of p24 in C8166 cells infected with efavirenz resistance strain; type: functional, cell-based; details: Homo sapiens; in short: as §1

Compound | EC50 [1] [nM] | CC50 (MT4 [2]) [µM] | Selectivity index [3] | other results
NC(=O)c1cc2cc(Cl)ccc2n1S(=O)(=O)c1ccccc1 | 66000 | > 200 | >3 | 
CCOC(=O)c1[nH]c2ccccc2c1S(=O)(=O)c1ccccc1 | 3700 | 157 | 42 | 
Cc1ccc(S(=O)(=O)c2c(C(N)=O)[nH]c3ccc(Cl)cc23)c(C)c1 | 4 | 37 | 9250 | EC50 (MT-4 (Homo sapiens) [4]): 10 µM
NNC(=O)c1[nH]c2ccccc2c1S(=O)(=O)c1ccccc1 | 500 | 133 | 266 | 
NNC(=O)c1[nH]c2ccc(Cl)cc2c1S(=O)(=O)c1ccccc1 | 10 | > 200 | >20000 | 
Cc1cccc(S(=O)(=O)c2c(C(N)=O)[nH]c3ccc(Cl)cc23)c1 | 1 | > 200 | >200000 | EC90 (C8166 [5]): 260 nM; EC50 (MT4 [6]): 6 nM; EC90 (C8166 [7]): 5 nM; EC50 (MT-4 (Homo sapiens) [8]): 7 µM
CCOC(=O)c1cc2ccccc2n1S(=O)(=O)c1cc(Cl)ccc1N | 1800 | 50 | 28 | 
NNC(=O)c1[nH]c2ccc(Cl)cc2c1Sc1ccccc1 | 500 | 44 | 88 | 
Cc1ccccc1S(=O)(=O)c1c(C(N)=O)[nH]c2ccc(Cl)cc12 | 1 | > 200 | >200000 | EC90 (C8166 [5]): 2600 nM; EC90 (C8166 [7]): 5 nM; EC50 (MT-4 (Homo sapiens) [8]): 10 µM
CCOC(=O)c1[nH]c2ccc(Cl)cc2c1Sc1ccccc1N | 2300 | > 200 | >87 | 
Cc1ccc(S(=O)(=O)c2c(C(N)=O)[nH]c3ccc(Cl)cc23)cc1 | 3 | > 200 | >66667 | IC50 [9]: 72 nM; IC50 [10]: > 5 µM; EC50 (MT4 [6]): 20 nM; EC90 (C8166 [7]): 10 nM; EC50 (MT-4 (Homo sapiens) [4]): > 100 µM
CCOC(=O)c1cc2cc(Cl)ccc2n1S(=O)(=O)c1cc(Cl)ccc1N | 8300 | 39 | 4.7 | 
CCOC(=O)c1[nH]c2ccc(Cl)cc2c1Sc1cc(Cl)ccc1N | 2500 | > 200 | >80 | 
Cc1cc(C)cc(S(=O)(=O)c2c(C(N)=O)[nH]c3ccc(Cl)cc23)c1 | 4 | 15 | 3750 | IC50 [9]: 31 nM; IC50 [10]: > 5 µM; EC90 (C8166 [7]): 2 nM; EC50 (MT-4 (Homo sapiens) [4]): 0.65 µM
NC(=O)c1[nH]c2ccc(Cl)cc2c1S(=O)(=O)c1ccccc1 [L-737126] | 1 | 45 | 45000 | IC50 [9]: 25 nM; IC50 [10]: > 5 µM; EC90 (C8166 [11]): 900 nM; EC90 (C8166 [7]): 7 nM

Now from value to compound, other results behind:

EC50 [1] [nM] | Compound | CC50 (MT4 [2]) [µM] | Selectivity index [3] | other results
11 | NC(=O)c1[nH]c2ccc(Cl)cc2c1S(=O)(=O)c1ccc(Cl)cc1 | > 200 | >18182 | 
20 | NC(=O)c1[nH]c2ccc(Cl)cc2c1Sc1ccccc1 | 9 | 450 | 
300 | NNC(=O)c1[nH]c2ccc(Cl)cc2c1S(=O)(=O)c1cc(Cl)ccc1N | 19 | 63 | 
300 | NC(=O)c1[nH]c2ccccc2c1S(=O)(=O)c1cc(Cl)ccc1N | 3.5 | 11.7 | 
1600 | NC(=O)c1[nH]c2ccc(Cl)cc2c1Sc1cc(Cl)ccc1N | 33 | 20 | 
3100 | NC(=O)c1[nH]c2ccc(Cl)cc2c1Sc1ccc(Cl)cc1 | 13 | 4 | 
80 | CC(C)c1ccc(S(=O)(=O)c2c(C(N)=O)[nH]c3ccc(Cl)cc23)cc1 | > 200 | >2500 | 
50 | Cc1ccc(S(=O)(=O)c2c(C(=O)NN)[nH]c3ccc(Cl)cc23)cc1 | > 200 | >4000 | 
5000 | NNC(=O)c1[nH]c2ccc(Cl)cc2c1Sc1ccc(F)cc1 | 66 | 13 | 
10000 | NNC(=O)c1[nH]c2ccc(Cl)cc2c1Sc1ccc(Cl)cc1 | 30 | 3 | 
9000 | NC(=O)c1[nH]c2ccccc2c1Sc1cc(Cl)ccc1N | 20 | 2.2 | 
100 | Cc1cc(C)cc(S(=O)(=O)c2c(C(=O)NN)[nH]c3ccc(Cl)cc23)c1 | > 200 | >2000 | 
14 | NC(=O)c1[nH]c2ccc(Cl)cc2c1S(=O)(=O)c1ccc(F)cc1 | 17 | 1214 | 
1500 | Cc1ccc(Sc2c(C(=O)NN)[nH]c3ccc(Cl)cc23)cc1 | 129 | 86 | 
8000 | CC(C)(C)c1ccc(Sc2c(C(N)=O)[nH]c3ccc(Cl)cc23)cc1 | 45 | 6 | 
1400 | NC(=O)c1[nH]c2ccc(Cl)cc2c1Sc1ccc(F)cc1 | 13 | 9 | 
1900 | CC(C)c1ccc(Sc2c(C(N)=O)[nH]c3ccc(Cl)cc23)cc1 | 52 | 27 | 
15 | CC(=O)c1ccc2[nH]c(C(N)=O)c(S(=O)(=O)c3cc(C)cc(C)c3)c2c1 | > 200 | > 13300 | 
300 | NNC(=O)c1[nH]c2ccc(Cl)cc2c1S(=O)(=O)c1ccc(F)cc1 | 44 | 147 | 
130 | CC(C)(C)c1ccc(S(=O)(=O)c2c(C(N)=O)[nH]c3ccc(Cl)cc23)cc1 | 26 | 200 | 
1200 | NC(=O)c1[nH]c2ccc(Cl)cc2c1Sc1c(Cl)cccc1Cl | 61 | 51 | 
